Only some compounds are listed: those with a hit (about 2.6% of all), similar ones and a draw of the others.
HTR1E agonist – agonists of human 5-HT1E serotonin receptor | activation, % at 6 µM | CHO 5-HT1E Ga15 NFAT-bla reporter, FRET; 0% DMSO wells, 100% control agonist wells | 65,000 compounds, 0.69% hits | P28566;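 active = activation above a set limit, the screen-wide mean activation plus 3 SD, cut at about 8.5% in these data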;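 also: 100% = positive control agonist at 1 µM giving full maximal response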
5HT1E antag – 5-HT1E (human) receptor antagonism; P28566; CHO 5-HT1E Ga15 NFAT-bla reporter, FRET, antagonist; inhibition, % at 6 µM; 65,000 compounds, 0.99% hits;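 active = inhibition above a set limit, the mean inhibition across every tested compound plus 3 SD, cut at about 29% in these data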;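 also: signal is the 460 over 535 nm emission ratio of beta-lactamase substrate; 0% = agonist plus DMSO wells and 100% = wells without agonist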
S1P3 ag – agonists of human S1P3 receptor; 60,000 compounds, 0.1% hits; S1P3 NFAT-BLA reporter cells, agonism, FRET ratio; relative to 1 µM S1P, basal subtracted; AID 373; activation, % at 4.5 µM;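 active = activation above the screen-wide mean plus 3 SD, cut at about 4.5% in these data, passing the limit was not always enough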
Target sequence (Q99500 whole entry, looked up): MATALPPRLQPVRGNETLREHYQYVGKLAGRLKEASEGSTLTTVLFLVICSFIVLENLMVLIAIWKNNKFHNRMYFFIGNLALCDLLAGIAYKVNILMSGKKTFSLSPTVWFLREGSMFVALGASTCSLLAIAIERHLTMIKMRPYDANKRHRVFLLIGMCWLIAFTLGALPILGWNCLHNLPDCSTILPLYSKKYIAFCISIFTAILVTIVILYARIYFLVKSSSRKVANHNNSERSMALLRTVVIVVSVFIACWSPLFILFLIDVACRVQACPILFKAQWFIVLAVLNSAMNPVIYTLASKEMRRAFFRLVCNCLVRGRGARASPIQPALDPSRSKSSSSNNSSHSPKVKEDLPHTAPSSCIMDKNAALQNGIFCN
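Assay system: CHO cells stably expressing human S1P3, Gα16 and NFAT-β-lactamase reporter. Timing: overnight plating, 4 h compound 37 °C, 2 h substrate RT. Signal: β-lactamase FRET emission ratio 460/535 nm. Measure: percent activation versus median 1 µM S1P response, basal-subtracted, per plate. Repeats: primary screen single test, confirmation screen in triplicate.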
5HT1a antag – antagonists of human 5-HT1a serotonin receptor | P08908 | CHO 5-HT1a Ga15 NFAT-bla reporter, antagonist mode | inhibition, % at 10 µM | 62,000 compounds, 0.68% hits | AID 612;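 active = inhibition above the mean of all tested compounds plus 3 SD, cut at about 43% in these data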;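 also: receptor stimulated by 5-CT agonist at 100 nM near EC80; beta-lactamase reporter measured by ratiometric fluorescence of a cleavable substrate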
HTR1A agonist – agonists of human 5-HT1a serotonin receptor; CHO 5-HT1a Ga15 NFAT-bla reporter, FRET ratio; 0% basal, 100% maximal reference agonist; 65,000 compounds, 0.56% hits; activation, % at 10 µM; AID 567; P08908;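 active = activation above the screen-wide mean activation plus 3 SD, cut at about 19% in these data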;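 also: 0% = DMSO wells and 100% = 5-CT at EC100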
Starred values were filed as active, the others as inactive; / = not tested or not shown.

SMILES	HTR1E agonist	5HT1E antag	S1P3 ag	5HT1a antag	HTR1A agonist
CC1(C)CC(=O)C2=C(C1)N(c1cccc(O)c1)C1=C(C2)C(=O)CC(C)(C)C1	1	30*	-1	20	0
CSc1cccc(NC(=O)CSc2nc3ccccc3o2)c1	-1	5	-1	14	-1
CCN(CC)CCCCOc1ccccc1OC	10*	-6	-1	-13	0
CC(C)(C)NCC(O)COc1ccccc1C(C)(C)C (stereo not given)	0	5	0	80*	-2
COc1cc(CNC2CCCCCC2)cc(OC)c1OC	0	-5	-1	21	-4
FC(F)(F)c1cccc(N2Cc3ccccc3C2)c1	11*	-10	0	6	-1
Cc1[nH]c(=O)[nH]c(=O)c1CSc1nnc([C@@H](NC(=O)OC(C)(C)C)C(C)C)o1	0	-19	0	-9	0
COc1ccc(CNC(=O)CCCCCn2c(SCC#N)nc3cc4c(cc3c2=O)OCO4)cc1	-1	3	/	4	-2
COCC(=O)Nc1cc(=O)n(C)c(=O)n1C	0	1	0	-15	-3
C/C(Cl)=C\Cn1c(N2CCCCCC2)nc2c1c(=O)n(C)c(=O)n2C	-1	35*	2	17	-1
CCOC(=O)COc1ccc(S(=O)(=O)N2CCc3ccccc3C2)cc1	-1	8	-1	13	-6
O=S(=O)(c1ccc2oc(-c3ccncc3)nc2c1)c1ccc2oc(-c3ccncc3)nc2c1	1	-14	0	-16	27*
CN(C)c1ccc(/C=N/n2ncc3ccccc32)cc1	3	6	/	-18	24*
CS(=O)(=O)c1nc(-c2cccs2)cc(C(F)(F)F)n1	2	106*	/	110*	-13
COC(=O)CCN(C1CCCCC1)S(=O)(=O)c1ccc(S(=O)(=O)N2CCCCC2)cc1	-1	0	-1	-8	-3
CC(=O)C1=C(C)NC(SCC(=O)c2cc(Cl)ccc2Cl)=C(C#N)C1c1ccco1 (stereo not given)	0	31*	-2	33	-3
COc1ccc(-c2cc(C(F)(F)F)nc(SCC(=O)Nc3cc(C)on3)n2)cc1OC	1	15	0	-3	-1
CCC1CCCCN1C(=O)Cn1c(=O)oc2ccccc21 (stereo not given)	0	-7	/	-3	0
CCS(=O)(=O)NCC(c1cccnc1)N1CCN(c2ccccc2F)CC1 (stereo not given)	0	-9	-1	3	-2
COc1cc2c(cc1OC)CN(C(=O)Cc1ccc(OC)c(S(=O)(=O)N3CCOCC3)c1)CC2	25*	6	0	-1	-1
COc1ccc(N2CCN(c3nc(NCCc4ccc(OC)c(OC)c4)nc(OC)n3)CC2)cc1	0	21	-2	46*	5
O=c1cc(-c2c(F)c(F)c(F)c(F)c2F)oc2c(F)c(F)c(F)c(F)c12	-2	102*	/	99*	-10
COC(=O)c1ccc(OCC(O)CN2CCC(C)CC2)cc1 (stereo not given)	-1	12	-1	0	1
CCC(C)(C(=O)NC1CCCCC1)N(Cc1ccco1)C(=O)c1ccc2c(c1)OCO2 (stereo not given)	-1	-6	-1	44*	-1
COC(=O)c1ccc(Oc2nc(C)cc(Oc3ccccc3)n2)cc1	0	21	-1	20	-3
SMILES	HTR1E agonist	5HT1E antag	S1P3 ag	5HT1a antag	HTR1A agonist
COCCOC(=O)c1[nH]c2c(c1C)C(=O)CC(c1ccccc1)C2 (stereo not given)	-1	67*	/	36	1
Cc1cc(C(=O)CSc2nnc(C3COc4ccccc4O3)n2C)c(C)n1-c1ccc(F)cc1 (stereo not given)	0	30*	4	28	-3
O=C(NCc1ccco1)C(c1cccs1)N(C(=O)Cc1cccs1)c1ccccc1 (stereo not given)	-2	15	-2	52*	-2
COc1ccccc1NC(=O)NCCCN1CCN(c2cccc(Cl)c2)CC1	3	-22	0	38	2
CC1Oc2ccccc2N(CC(=O)N2CCCc3ccccc32)C1=O (stereo not given)	1	3	-1	14	41*
O=C(NCC1CCCO1)C1CC(c2ccc(Cl)c(Cl)c2)=NO1 (stereo not given)	-1	1	0	11	-2
CC1=C(C(=O)Nc2ccccc2)C(c2ccc(C)o2)n2c(s/c(=C\c3ccco3)c2=O)=N1 (stereo not given)	0	42*	-1	28	0
CCOc1ccc(N(CC(=O)OC)S(=O)(=O)c2ccc(OC)c(OC)c2)cc1	0	7	-2	5	-3
